Experimental data from different studies.
Protocols differ between the studies behind these lines.
Target: Ephrin type-B receptor 6 (EPHB6, Homo sapiens, UniProt O15197)
Residues used in one study (O15197 32-1021): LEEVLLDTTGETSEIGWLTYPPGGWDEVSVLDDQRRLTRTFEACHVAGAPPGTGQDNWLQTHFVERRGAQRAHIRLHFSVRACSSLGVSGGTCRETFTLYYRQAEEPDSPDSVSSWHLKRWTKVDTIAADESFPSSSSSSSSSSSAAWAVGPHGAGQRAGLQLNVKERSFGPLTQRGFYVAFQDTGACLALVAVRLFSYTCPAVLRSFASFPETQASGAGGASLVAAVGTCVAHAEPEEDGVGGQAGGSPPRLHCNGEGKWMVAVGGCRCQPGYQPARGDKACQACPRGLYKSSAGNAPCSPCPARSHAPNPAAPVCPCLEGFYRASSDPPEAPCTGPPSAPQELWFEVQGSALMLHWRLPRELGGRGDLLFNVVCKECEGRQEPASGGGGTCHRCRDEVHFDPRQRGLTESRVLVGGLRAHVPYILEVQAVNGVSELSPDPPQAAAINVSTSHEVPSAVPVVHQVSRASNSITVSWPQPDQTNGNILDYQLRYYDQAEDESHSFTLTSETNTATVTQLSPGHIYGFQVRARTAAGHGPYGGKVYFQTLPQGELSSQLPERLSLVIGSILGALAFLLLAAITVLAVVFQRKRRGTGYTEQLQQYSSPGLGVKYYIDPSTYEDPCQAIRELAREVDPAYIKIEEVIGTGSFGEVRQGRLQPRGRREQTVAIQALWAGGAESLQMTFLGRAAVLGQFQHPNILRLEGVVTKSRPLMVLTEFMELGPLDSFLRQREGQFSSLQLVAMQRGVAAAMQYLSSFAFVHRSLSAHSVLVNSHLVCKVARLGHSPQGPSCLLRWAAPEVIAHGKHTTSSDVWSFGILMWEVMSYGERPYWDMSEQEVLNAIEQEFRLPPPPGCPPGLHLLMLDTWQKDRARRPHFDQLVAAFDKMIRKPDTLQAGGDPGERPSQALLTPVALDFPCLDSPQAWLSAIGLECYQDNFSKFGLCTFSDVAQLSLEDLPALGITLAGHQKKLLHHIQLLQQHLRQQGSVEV

Compound | effect on | technique | concentration | remaining binding
O=C(c1ccc(Nc2ncc(Cl)c(-c3ccc(Cl)s3)n2)cc1)N1CCC(N2CCCC2)CC1 | binding | competition with immobilised ligand | 1 µM | 0%
C[C@@H](c1ccc(-n2cnc3c(N)ncnc32)cc1)N1CCc2nn(C)c(Cc3ccccc3)c2C1=O | binding | competition with immobilised ligand | 0.1 µM | 51%
CS(=O)(=O)N1CCCC(NC(=O)[C@H](CCC2CCCCC2)NC(=O)c2ccc(CNC(=O)c3cnc4ccccn34)cc2)C1 (stereo partly shown) | cell-free assay | competition with immobilised ligand | 0.1 µM | 98%
O=C(c1ccc(Nc2nccc(-c3cc4ccccc4s3)n2)cc1)N1CCC(N2CCCC2)CC1 | binding | competition with immobilised ligand | 1 µM | 2.5%
Cc1c[nH]c2nccc(Oc3c(F)cc(Nc4cc(Cl)nc(N)n4)cc3F)c12 | cell-free assay | competition with immobilised ligand | 0.1 µM | 96%
C[C@H]1CCN(c2nccc(-c3cnn4ncccc34)n2)C1 | binding | – | 1 µM | 85%
COc1ncc2cc3ccccc3nc2c1C#N | cell-free assay | competition with immobilised ligand | 5 µM | 73%
CN(CCCC(F)(F)F)c1nccc(-c2cnn3ncccc23)n1 | binding | – | 1 µM | 100%
C[C@@H]1CN(c2cc(-c3n[nH]c4ccc(OC5(C)CC5)cc34)ncn2)C[C@H](C)O1 | cell-free assay | competition with immobilised ligand | 0.1 µM | 91%
CN(c1nccc(-c2cnn3ncccc23)n1)C1CC1 | binding | – | 1 µM | 100%
CCN1CCN(Cc2ccc(C(=O)Nc3ccc(C)c(Oc4ccc5c(c4)CC(=O)N5)c3)cc2C(F)(F)F)CC1 | binding | competition with immobilised ligand | 1 µM | 91%
N[C@H]1CCN(c2nccc(-c3cnn4ncccc34)n2)C1 | binding | – | 1 µM | 56%
CNC(=O)c1ccc(Nc2ncc(C(F)(F)F)c(NCc3nccnc3N(C)S(C)(=O)=O)n2)cc1 | cell-free assay | competition with immobilised ligand | 0.1 µM | 100%
O=C(c1ccc(Nc2ncc(Cl)c(-c3cc4ccccc4s3)n2)cc1)N1CCC(N2CCCC2)CC1 | binding | competition with immobilised ligand | 1 µM | 3.9%
CN(C)c1ncc(F)c(-c2cnn3ncccc23)n1 | binding | – | 1 µM | 77%
O=C(NC[C@@H]1[C@H]2CN(C(=O)OCc3cc(C(F)(F)F)cc(C(F)(F)F)c3)C[C@@H]12)c1ccc2[nH]nnc2c1 | cell-free assay | competition with immobilised ligand | 1 µM | 100%
Nc1ncc2c(n1)-c1c([nH]c3ccc(C#CC4CC4)cc13)CCCC2 | binding | competition with immobilised ligand | 1 µM | 84%
O=C(NCC1CCOCC1)c1n[nH]cc1NC(=O)c1c(F)cccc1F | binding | competition with immobilised ligand | 1 µM | 91%
CC1CCCN1c1nccc(-c2cnn3ncccc23)n1 (stereo not shown) | binding | – | 1 µM | 82%
COc1cnc(Nc2cccc(S(N)(=O)=O)c2)nc1N1CCN(c2ccccc2)CC1 | binding | competition with immobilised ligand | 1 µM | 95%
CN(C)c1nccc(-c2cnc3ncccn23)n1 | binding | – | 1 µM | 45%
C[C@@]1(Cc2ccc(C#N)cc2)C(=O)N(c2cc(Cl)cc(Cl)c2)c2ncc(C(=O)NC3(c4nc(C5CCC5)no4)CC3)n21 | cell-free assay | competition with immobilised ligand | 1 µM | 100%
